Source: PubChem BioAssay (several laboratories)
T cruzi repl: T. cruzi replication inhibition | T. cruzi beta-gal in NIH3T3, luminescence, 90 h | inhibition, % (concentration not given with the values) | hit rate 1.4% among 300,000;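 active = mean inhibition across valid replicates above about 55%, limit read from the data; inconclusive = mean below that limit but half or more replicates reach it; inactive = mean below it, under half of replicates reach it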;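 note: signal also drops with host cell toxicity which is not excluded here; higher percent means less beta-gal luminescence so fewer parasites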
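compound dosing = single 50 nL compound addition per well in DMSO | material = NIH/3T3 host cells with β-galactosidase reporter T. cruzi | input = 5,000 host fibroblasts per well | timing = ≥90 h infection period, 3 h prior cell attachment | read-out basis = percent inhibition of parasite-derived β-gal signal | detection = GalScreen β-gal luminescence, detergent lysis, 60 min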
Beta cell apopt: beta cell apoptosis inhibition; hit rate 0.8% among 300,000; AID 435005; INS-1E cytokine-induced death, ATP luminescence, 48 h; percent of positive-control rescue, neutral wells zero; protection from apoptosis, % (test concentration not listed);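 active = Every replicate reaches about 75%, or at least half do and their mean reaches it too, limit read from the data; inconclusive = At least half of replicates reach the limit but their mean does not; inactive = Under half of replicates reach the limit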;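 note: higher means more ATP so stronger rescue from cytokine killing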
Calb FLC: affects C. albicans growth with fluconazole. hit rate 0.57% among 300,000. growth inhibition, % (no concentration beside the values). C. albicans CaCi-2 + fluconazole, Alamar Blue growth, 48 h;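 active = growth inhibition above about 58% in most replicates, limit read from the data, passing the limit was not always enough; inconclusive = exactly half the replicates above a set limit; inactive = most replicates below a set limit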;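 note: all wells also contain fluconazole at 8 µg/ml as a sub-toxic cotreatment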
CSC inhib: blocks cancer stem cells | inhibition, % at 7.5 µM | hit rate 1.1% among 300,000 | cancer stem cell-like cells viability, luminescence; in the data active = inhibition above about 75%; inconclusive = no clear call, values can overlap the other calls; tested in HMLE shEcad cells
H9c2 TAG inh: reduces triacylglycerol accumulation in H9c2 cells; hit rate 0.66% among 230,000; inhibition, % at 12.5 µM; AID 651582; Nile Red lipid (TAG) fluorescence; cells loaded with 200 µM oleic acid;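 active = pattern-corrected inhibition of lipid staining of at least 50% with the nuclear-stain viability signal not falling by more than 50%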
Bfl-1 A1 inh: inhibitors of the anti-apoptotic protein A1, read as caspase activation; MEF A1-2A-BIM cells, Caspase-Glo 3/7 luminescence, 3 h; percent of clofoctol response, vehicle zero; caspase activation, % (test concentration not listed); hit rate 0.066% among 330,000; AID 2462;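 active = over half of replicate activation scores above 10%, or exactly half above 10 with the replicate mean above 10; inconclusive = replicate mean below 10 yet half the replicates above 10; inactive = over half of replicates below 10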
Hits are given with their value; n = inactive; u = inconclusive; x = no result shown. Sampled rows, rich in hits. Any-hit rate of the full collection: about 3.1%.

SMILES | T cruzi repl | Beta cell apopt | Calb FLC | CSC inhib | H9c2 TAG inh | Bfl-1 A1 inh
O=C(NC(CSCc1ccccc1)C(=O)N/N=C/c1ccc(O)cc1O)c1ccc([N+](=O)[O-])cc1 (stereo not given) | n | 78 | n | 105 | x | n
COc1ccc(S(=O)(=O)N(C(C)=O)c2ccc(OC(C)=O)c3ccccc23)cc1[N+](=O)[O-] | n | 106 | n | n | x | n
O=S(=O)(c1ccc2nc(N3CCN(c4ccccc4F)CC3)ccc2c1)N1CCCCC1 | n | n | n | n | x | n
CC(=O)Nc1ccc(NC(=O)C(C)OC(=O)CN2C(=O)C3CCCCC3C2=O)cc1 (stereo not given) | x | x | x | x | n | x
CCSC1=N/C(=C\c2ccc(OC)cc2)C(=O)N1 | n | n | n | n | x | n
Oc1ccc(Cl)cc1C1=NNC(c2cccs2)C1 (stereo not given) | n | n | n | n | n | n
CC1=C/C(=N\NC(=S)NCCc2ccccc2)CC(C)(C)C1 | n | n | 96.0 | n | n | n
COc1cc(-c2ccc3c(=O)c4ccccc4n(C)c3c2)cc(OC)c1OC | n | n | n | 93.3 | n | n
Cc1ccc(Nc2cc(C)nn2-c2nc(C)cc(=O)[nH]2)cc1 | 56.0 | 98.2 | 79.9 | 92.7 | n | n
Cc1cc(C)c2sc(N(CCCN(C)C)C(=O)c3ccc(S(=O)(=O)N(C)Cc4ccccc4)cc3)nc2c1 | n | x | n | n | n | n
CCc1ccc(S(=O)(=O)/N=C2\C=CC(=O)c3ccccc32)cc1 | n | n | x | n | x | n
CN1CCC(OC(=O)c2ccccc2)CC1 | 60 | n | n | n | x | n
CCN(CC)CCCNC(=O)c1oc2ccc(S(=O)(=O)N3CC(C)CC(C)C3)cc2c1C (stereo not given) | 56 | n | n | n | x | n
CC(=O)N(C)C1=C(N2CCOCC2)C(=O)c2ccccc2C1=O | n | 125.2 | n | x | x | n
C[C@@H]1CCCCO[C@H](CN(C)Cc2ccc(C(=O)O)cc2)[C@@H](C)CN([C@H](C)CO)C(=O)c2cc(NC(=O)CCC(F)(F)F)ccc2O1 | x | x | x | x | n | x
C/C(=N\NC(=O)c1ccc(C)cc1)c1c(C)[nH]n(-c2ccccc2)c1=O | n | 91 | n | n | x | n
CCN(CC)S(=O)(=O)c1cnccc1N1CCN(c2cccc(Cl)c2)CC1 | 65.2 | x | n | n | n | n
Cc1cccc(-n2nc([N+](=O)[O-])c(=NCc3cccnc3)n2O)c1 | 55 | n | n | n | x | n
CN(C)c1ccc(/C=C/c2ccc3ccccc3n2)cc1 | n | 76 | n | 84 | x | n
COc1ccc(C(=O)OCC(=O)c2c[nH]c3ccccc23)c(OC)c1 | x | n | x | n | n | n
O=C1C2CC=CCC2C(=O)N1c1ccc(NCCc2ccccc2F)c([N+](=O)[O-])c1 (stereo not given) | n | n | n | n | n | n
CCCCSc1nc(N)nc2c1ncn2C1OC(CO)C(O)C1O (stereo not given) | x | x | x | x | n | x
CC1=NN(/C(=N\c2nnc(C)s2)Nc2ccc(C(C)(C)C)cc2)[C@H](c2ccc(C)cc2)S1 | 57 | n | n | n | n | n
COc1ccc(C2C(C(=O)c3cccs3)=C(O)C(=O)N2c2nncs2)cc1 (stereo not given) | n | n | 116 | n | x | n
O=C(/C=C/c1cccc(Cl)c1)c1ccc([N+](=O)[O-])o1 | n | 135 | 88 | u | n | n
SMILES | T cruzi repl | Beta cell apopt | Calb FLC | CSC inhib | H9c2 TAG inh | Bfl-1 A1 inh
CCC(c1nnnn1CS(=O)(=O)c1ccc(C)cc1)N1CCN(c2nc3ccccc3s2)CC1 (stereo not given) | 75 | n | n | n | x | n
CCOC(OCC)c1nc(N)[nH]c(=O)c1CCCCc1ccccc1 | x | x | x | x | n | x
O=C(CN1CC[n+]2c(-c3cccs3)csc21)c1ccc(-c2ccccc2)cc1 | n | 110.6 | n | n | n | n
COc1ccccc1NC(=O)C(C)OC(=O)C(C)SCC(=O)Nc1ccc(C)cc1 (stereo not given) | x | x | x | x | n | x
Cc1ccccc1S(=O)(=O)NC(=O)C1(C)CCN1C(=O)C(C)(C)c1ccccc1 (stereo not given) | x | x | x | x | n | x
O=C(CSc1nc2ccccc2c(=O)n1-c1ccccc1)N1CCC1 | n | n | n | n | n | n
Cc1ccc(-c2nc(=O)[nH]c3ccc(Br)cc23)cc1 | n | n | n | n | n | n
O=C(NNC1=C(C(=O)C(F)(F)F)CCC1)c1cccc(Cl)c1 | n | n | 101 | 113 | x | n
CCCCCCSc1ccc(-c2nc3ccc(Cl)cn3c2NCCCC)cc1OC | x | x | x | x | n | x
Cc1nc2c(=O)oc3ccccc3c2n1-c1ccccc1 | n | n | 92 | n | n | n
COc1cc2c(cc1NC(=O)CN(C)Cc1cccc(OC)c1OC)oc1ccccc12 | n | n | n | 99 | x | n
CC1CCN(c2ccc(C(=O)Nc3ccc4c(c3)OCO4)cc2[N+](=O)[O-])CC1 | n | n | n | 78 | n | n
O=C1CSC(c2cccc([N+](=O)[O-])c2)N1Cc1ccccc1 (stereo not given) | n | n | n | n | x | n
Cc1ccc(S(=O)(=O)CC2CSc3nc4ccccc4n32)cc1 (stereo not given) | n | 92 | 88 | n | x | n
CN(c1cccc(Cl)c1)S(=O)(=O)c1cccc(C(=O)NN2CCOCC2)c1 | x | n | x | n | n | n
COc1ccc(C2=NS(=O)(=O)N(C)C(C(=O)NC3CCCCC3)=C2)cc1OC | n | n | n | n | n | n
Cc1ccc(S(=O)(=O)N2CCCCC2c2cccnc2)c(C)c1C (stereo not given) | n | 98 | n | n | n | n
O=C(Nc1ccccc1N1CCCCC1)c1ccc(-c2cc(Cl)ccc2Cl)o1 | n | n | n | n | n | n
N#Cc1ccc(-c2csc(NNC(=O)c3ccc(Br)cc3)n2)cc1 | x | 77.7 | n | n | n | n
CCCCC(CC)C(=O)Nc1ncc([N+](=O)[O-])s1 (stereo not given) | 81 | n | n | n | n | n
CCc1cccc(NC(=O)COC(=O)c2cc([N+](=O)[O-])ccc2N2CCOCC2)c1 | n | n | n | n | n | n
Cc1ccc(Cn2nnc3c(=O)[nH]c(C4CCN(S(=O)(=O)c5ccc(C)cc5)CC4)nc32)cc1 | n | n | 111 | x | x | n
Cc1cc(NC(=O)CN(C)S(=O)(=O)c2cnc[nH]2)ccc1Br | n | n | n | n | x | n
Nn1cnc2scc(-c3ccco3)c2c1=O | n | x | n | n | x | n
Cc1ccc(S(=O)(=O)N2CCN(C)CC2c2ccccc2)cc1 (stereo not given) | x | n | x | x | n | n
Oc1c(CN2CCCC(C(F)(F)F)C2)cc(Cl)c2ccccc12 (stereo not given) | n | n | n | n | x | n
